SF data for 22 compounds are collected here from ChEMBL document CHEMBL1144360, “Phenazine 5,10-dioxide derivatives as hypoxic selective cytotoxins” (2005).

Common to all, as to format: functional, Cricetulus griseus
For test [1], the system named is Cricetinae gen. sp. The test can be described thus: In vitro survival fraction of V79 cells after 2 hours upon treatment with compound under hypoxia at 20 uM. Details: unit: %. The gist of the method:
(§1)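 Clonogenic assay on V79 suspension cultures gassed with air (aerobic) or nitrogen (hypoxia), exposed to compound for 2 h. Colony survival expressed as survival fraction relative to untreated control under the same gas condition. Assays run in duplicate with at least three repetitions; reported value is the mean of two separate experiments.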

The subject of test [2] is Cricetinae gen. sp. The test can be described thus: In vitro survival fraction of V79 cells after 2 hours upon treatment with compound in air at 20 uM. More on the design: unit: %. The gist of the method:
as §1

The test system of test [3] is Cricetinae gen. sp. In words: In vitro survival fraction of V79 cells after 2 hours upon treatment with compound in air at 10 uM. Details: unit: %. An outline of the steps: as §1
For test [4], the system named is Cricetinae gen. sp. In words: In vitro survival fraction of V79 cells after 2 hours upon treatment with compound under hypoxia at 10 uM. Details: unit: %. The gist of the method: as §1
For test [5], the system named is Cricetinae gen. sp. In words: In vitro survival fraction of V79 cells after 2 hours upon treatment with compound under hypoxia at 5 uM. The gist of the method: as §1
In test [6] the test system is Cricetinae gen. sp. In words: In vitro survival fraction of V79 cells after 2 hours upon treatment with compound in air at 5 uM. The gist of the method:
as §1

Where “and” joins values, the source holds several entries; their conditions need not be identical. Identical values can stand only once.

On to `Cc1ccc2nc3cc(N)ccc3[n+]([O-])c2c1`, for which the SF in the test with Cricetinae gen. sp. [1] is 100; in the test with Cricetinae gen. sp. [2], 100 and 98.
On to `Nc1ccc2nc3cc(Cl)ccc3nc2c1`, for which the SF in the test with Cricetinae gen. sp. [1] is given as 100; with Cricetinae gen. sp. [2], 0.
In the same order, the values of `Nc1ccc2nc3cc(Br)ccc3nc2c1` are 0 and 0.
On to `Nc1ccc2c(c1)[n+]([O-])c1ccc(Br)cc1[n+]2[O-]`, for which the SF is on record as 0 in the test with Cricetinae gen. sp. [1], 64 with Cricetinae gen. sp. [3], 3 with Cricetinae gen. sp. [4] and 12 with Cricetinae gen. sp. [2].
For `[O-][n+]1c2ccc(Br)cc2[n+]([O-])c2ccc(O)cc21`, the SF stood at 0 in the test with Cricetinae gen. sp. [1] and 80 in the test on Cricetinae gen. sp. [2].
As for `Nc1ccc2c(c1)[n+]([O-])c1ccccc1[n+]2[O-]`, the SF came out at 0 with Cricetinae gen. sp. [1], 64 in the test with Cricetinae gen. sp. [3], 19 in the test with Cricetinae gen. sp. [4] and 2 in the test with Cricetinae gen. sp. [2].
For the compound `[O-][n+]1c2ccc(Cl)cc2[n+]([O-])c2ccc(O)cc21`, the SF with Cricetinae gen. sp. [1] and in the test on Cricetinae gen. sp. [2] was 100 in each case.
On to `COc1ccc2c(c1)[n+]([O-])c1ccc(N)cc1[n+]2[O-]`, for which the values for the SF in the test with Cricetinae gen. sp. [1] and with Cricetinae gen. sp. [2] were 23 and 87, respectively.
For `Nc1ccc2c(c1)[n+]([O-])c1ccc(Cl)cc1[n+]2[O-]`, the SF with Cricetinae gen. sp. [1] turned out to be 0; in the test with Cricetinae gen. sp. [3], 26; in the test on Cricetinae gen. sp. [4], 3; with Cricetinae gen. sp. [2], 0.
As to `Nc1ccc2nc3cc(C4OCCO4)ccc3nc2c1`, the SF with Cricetinae gen. sp. [1] and with Cricetinae gen. sp. [2] was 100 each time.
`Cc1ccc2nc3cc(O)ccc3nc2c1`: the SF in the test on Cricetinae gen. sp. [1] and in the test with Cricetinae gen. sp. [2] was 100 throughout.
Take `[O-][n+]1c2ccccc2[n+]([O-])c2cc(O)ccc21`: the values for the SF in the test on Cricetinae gen. sp. [1] and in the test with Cricetinae gen. sp. [2] were 73 and 100, respectively.
In the same order, the values of `Cc1ccc2c(c1)[n+]([O-])c1ccc(N)cc1[n+]2[O-]` are 11 and 61.
`[O-][n+]1c2ccc(C3OCCO3)cc2[n+]([O-])c2ccc(O)cc21`: the SF with Cricetinae gen. sp. [5] is reported as 5; with Cricetinae gen. sp. [1], 100; in the test on Cricetinae gen. sp. [6], 100; in the test with Cricetinae gen. sp. [2] it was 100.
Regarding `COc1ccc2c(c1)[n+]([O-])c1ccc(O)cc1[n+]2[O-]`, the results for the SF with Cricetinae gen. sp. [1] and in the test with Cricetinae gen. sp. [2] were 87 and 100, respectively.
In the same order, the values of `Cc1ccc2c(c1)[n+]([O-])c1ccc(O)cc1[n+]2[O-]` are 100 and 93.
`Oc1ccc2nc3cc(Br)ccc3nc2c1`: the SF in the test on Cricetinae gen. sp. [1] and in the test with Cricetinae gen. sp. [2] was 100 in each case.
Consider `O=Cc1ccc2nc3cc(O)ccc3nc2c1`, for which the SF in the test on Cricetinae gen. sp. [1] amounted to 100; with Cricetinae gen. sp. [2] it was 98.
Turning to `Nc1ccc2c(c1)[n+]([O-])c1ccc([N+](=O)[O-])cc1[n+]2[O-]`, the SF with Cricetinae gen. sp. [1] came to 2; with Cricetinae gen. sp. [3], 58; in the test on Cricetinae gen. sp. [4], 65; in the test on Cricetinae gen. sp. [2], 1.
In the case of `Cc1ccc2nc3cc(N)ccc3nc2c1`, the SF in the test on Cricetinae gen. sp. [1] was determined as 100; in the test on Cricetinae gen. sp. [2] it was 98.
For `Nc1ccc2c(c1)[n+]([O-])c1ccc(C3OCCO3)cc1[n+]2[O-]`, the SF in the test on Cricetinae gen. sp. [5] was 36; in the test with Cricetinae gen. sp. [1] it was 0; with Cricetinae gen. sp. [6], 100; in the test on Cricetinae gen. sp. [3] it was 86; in the test on Cricetinae gen. sp. [4], 1; with Cricetinae gen. sp. [2] it was 14.
Turning to `Oc1ccc2nc3cc(Cl)ccc3nc2c1`, the SF with Cricetinae gen. sp. [1] and with Cricetinae gen. sp. [2] was 100 in each case.
